ERb SRC1 inh = inhibitors of ERβ-SRC1 coactivator interaction, primary screen, biochemical, TR-FRET, ERβ LBD, SRC-1 peptide; Estrogen receptor beta (Homo sapiens), Q92731; TR-FRET ER-beta LBD / SRC1-Cy5 peptide binding; receptor agonist-loaded with 1 µM estradiol; inhibition, % at 25.6 µM; hit rate 1.3% among 86,000; AID 633, 2007;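 active means compounds whose percent inhibition of the receptor-coactivator binding signal exceeds about 50% in the single-dose screen, limit read from the data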;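 further: 0% = receptor plus peptide wells without compound and 100% = peptide-only wells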
Target sequence (Q92731 whole entry, looked up, the tested form may be a part): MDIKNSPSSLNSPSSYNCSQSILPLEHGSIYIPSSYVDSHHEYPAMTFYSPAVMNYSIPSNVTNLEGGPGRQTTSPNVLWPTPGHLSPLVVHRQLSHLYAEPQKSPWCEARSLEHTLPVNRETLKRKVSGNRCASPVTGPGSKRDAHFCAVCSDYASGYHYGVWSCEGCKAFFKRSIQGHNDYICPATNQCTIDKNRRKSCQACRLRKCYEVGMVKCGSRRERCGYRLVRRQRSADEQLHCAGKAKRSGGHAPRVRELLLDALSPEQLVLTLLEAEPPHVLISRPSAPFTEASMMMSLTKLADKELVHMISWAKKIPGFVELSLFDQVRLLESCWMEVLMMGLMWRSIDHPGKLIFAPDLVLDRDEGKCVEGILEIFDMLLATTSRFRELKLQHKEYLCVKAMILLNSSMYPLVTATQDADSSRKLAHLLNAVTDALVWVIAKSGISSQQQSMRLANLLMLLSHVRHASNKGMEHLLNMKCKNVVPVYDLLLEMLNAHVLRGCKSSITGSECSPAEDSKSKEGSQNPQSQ
Lung fibro prol = antiproliferative effect on LL 47 fibroblasts – human, LL 47 cells, CellTiter-Glo luminescence, primary screen. LL 47 human lung fibroblast viability, ATP luminescence; active compounds read low. viability, % at 10 µM. hit rate 1.1% among 85,000. AID 719, 2007;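 active means viability at or below 50% in the single dose screen; inactive means viability above 50%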;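 further: compound exposure lasted 72 h before the ATP readout; 100% = median luminescence of untreated cell-only wells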
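Signal: luminescent ATP detection, CellTiter-Glo; assay system: LL 47 human lung fibroblasts; input: 1,150 cells/well; incubation: overnight cell rest, 72 h compound treatment at 37 °C; measure: % viability versus median cells-only luminescence; medium: IMEM growth medium with 15% fetal bovine serum; dosing: compound addition at 0.1% DMSO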
H69AR growth 86K = proliferation blockers of H69AR lung cancer cells, primary screen, cell-based, human, 86K library; H69AR lung tumor viability, ATP luminescence, 72 h; active compounds read low; hit rate 6% among 85,000; viability, % at 10 µM;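 active means viability at or below 40%; inactive means viability above 40%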;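 further: multidrug resistant small cell line overexpressing MRP-1 efflux transporter; 100% = mean luminescence of untreated control wells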
ERa SRC1 inh = ERα–SRC-1 coactivator interaction inhibitors, primary screen, biochemical, TR-FRET, ERα LBD, estradiol-bound. TR-FRET ER-alpha LBD / SRC-1 peptide. inhibition, % at 25.6 µM. hit rate 1.7% among 86,000. AID 629, 2007; in the data active means inhibition above about 50%;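 further: 0% = receptor plus peptide control and 100% = peptide only without receptor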
ERa SRC1 pot = enhancers of ERα–SRC-1 coactivator binding, primary screen, biochemical, TR-FRET, ERα LBD, low estradiol; Estrogen receptor (Homo sapiens), P03372; TR-FRET ERalpha-LBD/SRC-Cy5 coactivator binding, 2 h; 100 = basal binding, no effect; coactivator binding (% of control), % at 25.6 µM; hit rate 1.3% among 86,000; in the data active means activity above about 200%;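 further: binding measured in presence of low estradiol as agonist stimulus; 0% = peptide alone without receptor and 100% = receptor with peptide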
HUVEC inhibit = inhibitors of HUVEC proliferation, primary screen, cell-based, 384-well. viability, % at 10 µM (by protocol). AID 648, 2007. hit rate 1.1% among 86,000. CellTiter-Glo luminescence, 72 h; active compounds read low;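 active means viability at or below 30%; inactive means viability above 30%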;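 further: 100% = median luminescence of DMSO-only cell control wells on each plate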
* = called active by the depositor; . = no result shown; [ ] = remark or other dose. The list is not random: actives were taken first. Their share in the collection is about 9.2%.

SMILES	ERb SRC1 inh	Lung fibro prol	H69AR growth 86K	ERa SRC1 inh	ERa SRC1 pot	HUVEC inhibit
COC(=O)c1ccccc1S(=O)(=O)C(C)(C)C	-5	98	93	-6	109	94
CCN(CC)CCN(C)Cc1ccc(Br)cc1	-15	94	68	2	111	91
CCC(C)NC(=O)c1ccccc1NC(=O)CN(c1ccc(OC)cc1)S(C)(=O)=O (configuration not stated)	-13	97	108	-6	112	98
Oc1ccc(N=Cc2ccc(-c3cccs3)s2)cc1	62*[fluorescence artefact?]	.	68	33	34	100
CCC(=O)Oc1ccc(C/C(=N\O)c2ccc(O)cc2O)o1	78*[fluorescence artefact?]	93	16*	70*[fluorescence artefact?]	13	80
Oc1cccc2ccc(/C=C/c3cccs3)nc12	-4	14*	12*	2	68	60
N=c1nc(N)nc2n1NC(c1ccc(F)cc1)=CS2	-5	91	93	5	116	30*
Cc1c(CN(C)C)c2c(n1C)C(=O)c1ccc(Br)cc1-2	-16	77	66	-12	176	78
N#Cc1c(SCC(=O)Nc2nccs2)nc2c(c1-c1ccco1)CCCC2	37	98	23*	64*	83	98
CN(C)c1ccc(NC(=O)CCCc2ccccc2)cc1	-10	101	51	-69	116	94
CCOc1cc(/C=N/O)cc(Br)c1OCC	-4	97	67	2	113	78
CCOc1ccccc1NC(=O)CSc1ncnc2c1oc1ccccc12	41	89	84	31	274*[fluorescence artefact?]	91
COc1ccc(C2=NOC(C(=O)NCc3ccco3)C2)cc1 (configuration not stated)	-9	81	25*	12	109	57
O=C(O)CC(Cn1[nH]nnc1=S)c1ccccc1 (configuration not stated)	52*	101	89	-9	108	95
CCCN1C(=O)C(O)(C2CC(=O)CC(C)(C)O2)c2ccccc21 (configuration not stated)	-21	76	23*	-22	95	88
Cc1ccc(S(=O)(=O)NCc2ccc3c(c2)cc(C)n3C)cc1	5	99	96	-4	106	82
COC(=O)C1=CN(CC2CCCO2)C=C(C(=O)OC)C1c1ccsc1 (configuration not stated)	-5	90	48	1	99	86
N/C(=N\c1nc2c(c(=O)[nH]1)CCCC2)Nc1ccc(Oc2ccccc2)cc1	-3	89	86	-9	123	83
Cc1ccc(N=Cc2c(O)n(-c3ccc4c(c3)OCO4)c(=O)c3ccccc23)cc1	34	72	9.1*	69*	31	21*
Nc1cc2c(cc1C(=O)c1ccc(Cl)cc1)OCCO2	3	84	52	-1	84	77
N=c1c(C(=O)NCc2ccco2)cc2c(=O)n3ccccc3nc2n1CCc1ccccc1	50*	.	47	81*[fluorescence artefact?]	48	80
COC(=O)C1=C(C)NC(C)=C(C(=O)OC)C1c1ccccc1[N+](=O)[O-]	-5	56	8.5*	-8	95	81
O=C(Nc1ccc(Cl)cc1)NC1CCCCC1Cc1ccco1 (configuration not stated)	-4	96	6.6*	2	98	61
CCOc1cc(NC(=O)c2ccco2)c(OCC)cc1NC(=O)c1cc(OC)c(OC)c(OC)c1	4	97	65	4	108	90
O=C(CCCc1ccccc1)Nc1cccnc1	-3	109	110	2	94	97
SMILES	ERb SRC1 inh	Lung fibro prol	H69AR growth 86K	ERa SRC1 inh	ERa SRC1 pot	HUVEC inhibit
Cc1ccc(S(=O)(=O)N2CCC(C(=O)NCCCOC(C)C)CC2)cc1	-2	100	97	-6	99	89
C=CCOC(=O)C1=C(C)NC(SCC(=O)Nc2nccs2)=C(C#N)C1c1cccs1 (configuration not stated)	8	95	28*	25	108	18*
O=c1c2c3c(sc2nc2n1CCCCC2)CCC3	4	90	83	11	90	88
Cc1c(C(=O)N(C)Cc2ccccc2)oc2ccc(S(=O)(=O)N3CCCC3)cc12	-30	88	39*	-25	94	95
c1ccc(Oc2cccc(OCCCCSc3ncccn3)c2)cc1	7	100	91	-2	103	115
COc1ccc(OC)c(NC2c3ncccc3C(=O)N2Cc2ccco2)c1 (configuration not stated)	13	104	86	-4	53	95
COC(=O)c1cccc(NC(=O)c2ccc(S(=O)(=O)N3CCN(C)CC3)cc2)c1	-3	105	90	5	100	95
CCc1nc2c(sc3nc(N4CCOCC4)c4c(c32)CC(C)(C)OC4)c(=O)o1	-4	99	98	10	110	90
N#Cc1nc(-c2ccc(OCc3ccc(Cl)cc3)cc2)oc1NCc1cccnc1	24	109	97	51*	130	72
CCC(Sc1nc2cc3c(cc2c(=O)n1Cc1ccco1)OCO3)C(=O)Nc1ccccc1OC (configuration not stated)	32	55	7.6*	88*[fluorescence artefact?]	144	25*
CCOC(=O)c1c(NC(=O)CSc2nnc(C)s2)sc2c1CCCCC2	2	78	70	2	137	83
COc1cccc(NC(=O)Cc2nnc(SCCOc3ccccc3)n2C)c1	10	94	54	17	94	105
CCOC(=O)c1cccc(NC(=O)Cn2c(CC(=O)N3CCCC3)nc3ccccc32)c1	-6	95	102	0	92	94
CCCCOc1ccccc1NC(=O)CSc1nnnn1C(C)(C)C	-7	96	.	-8	116	90
Cn1nc(-c2ccccc2)c(-c2nc(-c3cccc(Cl)c3)no2)c1Cl	-13	93	53	-2	97	81

Assay outcomes deposited in PubChem by several laboratories.
